# Results pooled from the literature.
# Each line is one published result; the experiments were not run side by side.
# KRAS G12D: GTPase KRas (KRAS, Homo sapiens, UniProt P01116, G12D)
# Chymotrypsinogen A: Chymotrypsinogen A (Bos taurus, UniProt P00766)
# CDK4: Cyclin-dependent kinase 4 (CDK4, Homo sapiens, UniProt P11802)
# Flap endonuclease 1: Flap endonuclease 1 (Homo sapiens, UniProt P39748)
# CHRM2: Muscarinic acetylcholine receptor M2 (CHRM2, Homo sapiens, UniProt P08172)
SMILES,target,test,conditions,IC50 [µM]
Cc1cc(SCc2sc(-c3ccc(C(F)(F)F)c(F)c3)nc2C)ccc1OCC(=O)O,"Thyroid hormone receptor alpha (THRA, Homo sapiens, UniProt P10827)","reporter gene, antagonist, luciferase",,31.4
CC[C@@H](C)[C@H]1NC(=O)[C@H](Cc2ccc(-c3ccccc3)cc2)NC(=O)[C@H](CC(C)C)NC(=O)[C@@H]2[C@@H](c3ccccc3)CCN2C(=O)[C@H](NC(=O)[C@@H](CCCNC(=N)N)NC(=O)[C@@H](CCCNC(=N)N)NC(C)=O)CSCSC[C@@H](C(=O)N[C@H](CCCNC(=N)N)C(=O)N[C@H](CCCNC(=N)N)C(N)=O)NC(=O)[C@H](C(C)C)NC(=O)[C@@H]2CCCN2C(=O)[C@H](CC(=O)O)NC(=O)[C@H](Cc2ccc(O)cc2)NC(=O)[C@@](C)(CO)NC1=O,KRAS G12D,"enzyme activity, inhibitor, TR-FRET",,> 11.1
COc1cccc(-c2nsc(=O)o2)c1,Chymotrypsinogen A,"enzyme activity, inhibitor",,2.19
C=CC(C)(C)c1cc(/C=C/C(=O)c2ccc(O)cc2)c(OC)cc1O,"Protein arginine N-methyltransferase 1 (Prmt1, Rattus norvegicus, UniProt Q63009)","enzyme activity, inhibitor",,> 333
CCOC(=O)[C@H]1Cc2c(cc([N+](=O)[O-])cc2[N+](=O)[O-])[C@@H](O)[C@@]12C(=O)Nc1ccc([N+](=O)[O-])cc12,CDK4,"cell-free assay, inhibitor, TR-FRET",,3.31
O=C(O)c1cc[c]([Sb](=[O])([OH])[OH])cc1[N+](=O)[O-],Flap endonuclease 1,"enzyme activity, inhibitor",with preincubation,0.66
C[N+](C)(C)CC#CCOC(=O)Nc1cccc(Cl)c1,CHRM2,"ligand displacement, radioligand",,330
CCCCC[C@@H]1NC(=O)[C@@H]2C[C@@H](OCC(=O)O)CN2C(=O)[C@H](CC(=O)O)NC(=O)[C@H](Cc2ccc(O)cc2)NC(=O)[C@H](CO)NC(=O)[C@H]([C@@H](C)CC)NC(=O)[C@H](Cc2ccc(-c3ccccc3)cc2)NC(=O)[C@H](CC(C)C)NC(=O)[C@@H]2CCCN2C(=O)[C@@H](NC(=O)[C@H](CCCNC(=N)N)NC(=O)[C@H](CCCNC(=N)N)NC(C)=O)CSSC[C@@H](C(=O)N[C@@H](CCCNC(=N)N)C(=O)N[C@@H](CCCNC(=N)N)C(N)=O)NC1=O,KRAS G12D,"enzyme activity, inhibitor, TR-FRET",,0.023
O=C(Nc1cc[c]([Sb](=[O])([OH])[OH])cc1)c1ccccc1,Flap endonuclease 1,"enzyme activity, inhibitor",with preincubation,12
CC(C)C[C@H](NC(=O)[C@H](Cc1ccccc1)NC(=O)[C@H](Cc1ccc(O)cc1)NC(=O)CNC(=O)[C@H](CCCCN)NC(=O)[C@H](CO)NC(=O)[C@H](CCC(N)=O)NC(=O)CNC(=O)[C@@H](NC(=O)[C@H](CO)NC(=O)[C@@H]1CCCN1C(=O)[C@H](CO)NC(=O)[C@H](CCC(N)=O)NC(=O)[C@H](Cc1ccc(O)cc1)NC(=O)[C@H](CCC(=O)O)NC(=O)[C@H](C)NC(=O)[C@H](CCCCN)NC(=O)[C@@H](N)Cc1ccccc1)C(C)C)C(=O)N[C@@H](Cc1ccccc1)C(=O)N[C@@H](CCCNC(=N)N)C(=O)N1CCC[C@H]1C(=O)N[C@@H](CCCNC(=N)N)C(=O)N[C@@H](CC(N)=O)C(N)=O,"Neuromedin-U receptor 1 (Mus musculus, UniProt O55040)","ligand displacement, radioligand",cell membranes,3e-05
CCOC(=O)[C@H]1Cc2c(cc([N+](=O)[O-])cc2[N+](=O)[O-])[C@@H](O)[C@@]12C(=O)Nc1ccc(Br)cc12,CDK4,"cell-free assay, inhibitor, TR-FRET",,0.32
O=C1O[C@H]2[C@@H]3OC(=O)c4cc(O)c(O)c(O)c4-c4c(O)c(O)c5oc(=O)c6c(c(O)c(O)c7oc(=O)c4c5c76)-c4c(cc(O)c(O)c4O)C(=O)OC[C@H]3OC(O)[C@@H]2OC(=O)c2cc(O)c(O)c(O)c2-c2c1cc(O)c(O)c2O (mixture of isomers),"Genome polyprotein, protease (Hepatitis C virus genotype 1b, UniProt Q9WMX2)","enzyme activity, inhibitor, fluorescence",,< 0.1
CC(C)C[C@H](NC(=O)[C@H](Cc1ccccc1)NC(=O)c1cnccn1)B(O)O,Chymotrypsinogen A,"enzyme activity, inhibitor",,> 33
[O]=[Sb]([OH])([OH])[c]1ccccc1,Flap endonuclease 1,"enzyme activity, inhibitor, fluorescence",with preincubation,160
c1ccc(-c2c[nH]c3ncnc(N4CCOCC4)c23)cc1,"Serine/threonine-protein kinase 3 (STK3, Homo sapiens, UniProt Q13188)","enzyme activity, inhibitor, ADP detection",,0.127
O=C1C(=O)N(Cc2cc3ccccc3s2)c2ccc(I)cc21,Chymotrypsinogen A,"enzyme activity, inhibitor",,1000
CC[C@H](C)[C@@H]1NC(=O)[C@H](Cc2ccc(-c3ccccc3)cc2)NC(=O)[C@H](CC(C)C)NC(=O)[C@@H]2CCCN2C(=O)[C@@H](NC(=O)[C@H](CCCNC(=N)N)NC(=O)[C@H](CCCNC(=N)N)NC(C)=O)CSSC[C@@H](C(=O)N[C@@H](CCCNC(=N)N)C(=O)N[C@@H](CCCNC(=N)N)C(N)=O)NC(=O)[C@H](C(C)C)NC(=O)[C@@H]2CC[C@H](c3ccccc3)N2C(=O)[C@H](CC(=O)O)NC(=O)[C@H](Cc2ccc(O)cc2)NC(=O)[C@H](CO)NC1=O,KRAS G12D,"enzyme activity, inhibitor, TR-FRET",,0.094
CCOC(=O)[C@H]1Cc2c(cc([N+](=O)[O-])cc2[N+](=O)[O-])[C@@H](O)[C@@]12C(=O)Nc1cccc(Br)c12,CDK4,"cell-free assay, inhibitor, TR-FRET",,2.9
O=c1oc(-c2ccccc2)ns1,Chymotrypsinogen A,"enzyme activity, inhibitor",,10
CCOC(=O)[C@H]1Cc2c(cc([N+](=O)[O-])cc2[N+](=O)[O-])[C@@H](O)[C@@]12C(=O)Nc1cc(Cl)ccc12,CDK4,"cell-free assay, inhibitor, TR-FRET",,0.94
CCOC(=O)CCCc1cc[c]([Sb](=[O])([OH])[OH])cc1,Flap endonuclease 1,"enzyme activity, inhibitor",with preincubation,1.7
CCOC(=O)[C@H]1Cc2c(cc([N+](=O)[O-])cc2[N+](=O)[O-])[C@@H](O)[C@@]12C(=O)Nc1ccc(Cl)cc12,CDK4,"cell-free assay, inhibitor, TR-FRET",,0.78
CN1CCC(=C2c3ccccc3CCc3cccnc32)CC1,CHRM2,"ligand displacement, radioligand",,0.064
